STAT1 activator – STAT1 signaling activation. NIH 3T3 STAT1-luciferase reporter, IFN-gamma, luminescence; 100% = IFN-gamma alone, no compound. activation (% of control), % at 5.5 µM. hit rate 2.6% among 200,000;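 active means activation above the screen-wide mean activation plus 3 SD, cut at about 130% in these data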
NF-kB expr up – compounds increasing NF-kB expression in human neuronal cells; fold change at 12.5 µM; NF-kB reporter expression; stronger effect = higher value; AID 1239; hit rate 1.6% among 190,000; in the data active means fold change above about 3.3
APP 5'UTR act – activates APP 5'UTR luciferase reporter; hit rate 1% among 190,000; AID 1276; SH-SY5Y APP 5'UTR luciferase reporter, luminescence; zero percent = DMSO vehicle wells; activation, % at 2 µM;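 active means activation above a set limit, based on mean plus 3 SD of controls, cut at about 140% in these data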
STAT3 activator – STAT3 signaling activation; U3A cells, IL-6 STAT3-luciferase reporter, luminescence; 100% = signal with IL-6 EC80 alone; activation (% of control), % at 5.6 µM; hit rate 0.91% among 190,000; AID 871;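 active means activation above the screen-wide mean of compound activation plus 3 SD, cut at about 130% in these data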
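Test system: STAT3-luciferase reporter U3A cells; Detection: reporter luminescence signal; Times: 1 h compound pre-exposure, 6 h IL-6 stimulation, 37 °C; Benchmarks: IL-6-only high control; Also added: IL-6 stimulus at 33 ng/mL final.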
STAT1 inh – reduces IFN-gamma driven STAT1 reporter signal. NIH 3T3 STAT1-luciferase reporter, luminescence. inhibition, % at 5.5 µM. hit rate 0.35% among 200,000;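 active means inhibition above a set limit, the mean inhibition across all tested compounds plus 3 SD, cut at about 34% in these data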
STAT3 blocker – inhibitors of IL-6 induced STAT3 signaling; U3A cells, IL-6 STAT3-luciferase reporter, luminescence; host cell line lacks STAT1; inhibition, % at 5.5 µM; hit rate 0.89% among 190,000; AID 862;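 active means inhibition above the mean inhibition across all screened compounds plus 3 SD, cut at about 44% in these data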
Large screens that a line does not name were inactive. Sampled rows, rich in hits. Any-hit rate of the full collection: about 4.9%.

C[N+]12CCC(CC1)C(C(O)(c1ccccc1)c1cccs1)C2 (stereo not given)	NF-kB expr up 4.1
CC(C)c1oc(=O)cc2c1[C@@H](O)[C@H]1OC(=O)[C@@]3(C)C[C@@H](O)[C@@H](O)[C@@]2(C)C13 (stereo not given in full)	NF-kB expr up 7
O=P(O)(O)Cc1c(Cl)cccc1Cl	none
Nc1ccccc1C(=O)OCc1ccc([N+](=O)[O-])cc1	STAT1 activator 136
O=C(Nc1ccccc1)c1cccn(Cc2ccccc2)c1=O	STAT1 activator 132
COc1ccc(OCC(=O)N2CCN(CC3CC4C=CC3C4)CC2)cc1 (stereo not given)	none
CC(=NCCO)c1c(O)n(C)c(=O)n(C)c1=O	none
CN1CCN(c2ncnc3ccc(Br)cc23)CC1	none
O=C(COc1ccc(Br)cc1)N1CCN(Cc2c[nH]c3ccccc23)CC1	STAT3 activator 135
CNC(=O)Oc1ccc(-c2cn3cc(C)ccc3n2)cc1	NF-kB expr up 5, STAT1 inh 82, STAT3 blocker 106
Cc1nn(CCC#N)c2c1P(=S)(N1CCCC1)OC(c1ccc(F)cc1)=N2 (stereo not given)	none
CN(C)c1cccc2c(C#N)ccc(N(C)C)c12	none
CC1CCC/C=C/C2CC(O)CC2C(O)/C=C/C(=O)O1 (stereo not given)	STAT1 inh 53, STAT3 blocker 89
O=C(O)C1C2CCC(O2)C1C(=O)NC1CCCCC1 (stereo not given)	none
Nc1c2c(nc3sc4c(c13)CCCC4)CCCC2	none
CN1C(=O)/C(=C\c2ccc(N3CCCCC3)o2)C(=O)NC1=S	STAT1 activator 133
CN(C)c1ccc(C(=O)c2ccc(N(C)C)cc2)cc1	STAT1 activator 134 (no result: APP 5'UTR act)
C=CCN1C(=O)/C(=C\c2ccc(N3CCOCC3)o2)C(=O)NC1=S	none
Cc1cccc(N2C(=O)NC(=O)/C(=C\c3cccn3-c3ccc(Cl)cc3)C2=O)c1	STAT1 inh 34
CC(C)c1oc(=O)cc2c1[C@@H](O)[C@H]1OC(=O)[C@@]3(C)CC[C@@H](O)[C@@]2(C)C13 (stereo not given in full)	NF-kB expr up 3.3
O=C(c1cc(-c2ccccc2)on1)N1CCC2(CC1)OCCO2	STAT1 activator 137, NF-kB expr up 5.2
CCC(=NCc1ccc(F)cc1)c1c(O)n(C)c(=O)n(C)c1=O	none
Cc1ccc(C(=O)NC(O)C(Cl)(Cl)Cl)cc1 (stereo not given)	none
COc1ccc2nc(NC3=NCCN3)sc2c1	STAT1 activator 140
CNc1cc(Cl)c2nonc2c1[N+](=O)[O-]	STAT1 activator 141
Cc1cc(C)cc(N2C(=O)NC(=O)/C(=C/c3cccn3-c3ccc(Cl)cc3)C2=O)c1	none
Cc1ccc2nc(N3CCN(C)CC3)[nH]c2c1	STAT1 activator 133
Nc1c2c(nc3sc4c(c13)CCCC4)CCCCC2	NF-kB expr up 3.8
Cc1nc2c(=O)n(C)c(=O)nc-2n(C)n1	STAT1 inh 92, STAT3 blocker 107
C=C1C[C@]2(O)[C@@]3(C)CCC(=O)C(C)(C)C3=C(O)C(=O)[C@@]2(C)[C@@H]2C(=O)O[C@@](C)(C(=O)OC)C(=O)[C@@]12C	none (no result: STAT3 activator, STAT3 blocker)
Cc1cc(C=C2C(=O)NC(=S)NC2=O)c(C)n1C1CCCC1	STAT1 activator 136
COc1ccc(NP(=O)(Nc2ccc(OC)cc2)Oc2ccccc2)cc1	none
COc1ccc(P2(=O)Nc3ccccc3N2)cc1	APP 5'UTR act 171
Cc1ccc(-n2c(O)c(C=Nc3ccc(Br)cn3)c(=O)[nH]c2=O)cc1	none
Clc1ccccc1Nc1ncnc(-n2cccc2)n1	STAT1 activator 136
CN1/C(=C\C=C\C2=[N+](C)c3ccc4ccccc4c3C2(C)C)C(C)(C)c2ccccc21	STAT1 inh 72, STAT3 blocker 103
Cc1ccccc1-n1c(-c2ccc([N+](=O)[O-])cc2)nc2ccccc2c1=O	none
O=C(COc1ccc2ccccc2c1)N1CCN(Cc2c[nH]c3ccccc23)CC1	none
O=C(c1cc2ccccn2n1)N1CCC2(CC1)OCCO2	none
CCOc1ccccc1NC(=O)N1CCC2(CC1)OCCO2	none
